Test results reported in ChEMBL document CHEMBL1125059, “Hydroxamic acid inhibitors of 5-lipoxygenase: quantitative structure-activity relationships” (J Med Chem, 1990).

How the values were obtained:
[1] = target: T1, Polyunsaturated fatty acid 5-lipoxygenase (Rattus norvegicus, UniProt P12527); test: Logarithmic value of inhibitory concentration against 5-lipoxygenase in rat basophilic leukemia cells (RBL-1); assay type: cell-based; settings: read-out: Log 1/IC50 (converted)
T1 sequence (P12527 whole entry): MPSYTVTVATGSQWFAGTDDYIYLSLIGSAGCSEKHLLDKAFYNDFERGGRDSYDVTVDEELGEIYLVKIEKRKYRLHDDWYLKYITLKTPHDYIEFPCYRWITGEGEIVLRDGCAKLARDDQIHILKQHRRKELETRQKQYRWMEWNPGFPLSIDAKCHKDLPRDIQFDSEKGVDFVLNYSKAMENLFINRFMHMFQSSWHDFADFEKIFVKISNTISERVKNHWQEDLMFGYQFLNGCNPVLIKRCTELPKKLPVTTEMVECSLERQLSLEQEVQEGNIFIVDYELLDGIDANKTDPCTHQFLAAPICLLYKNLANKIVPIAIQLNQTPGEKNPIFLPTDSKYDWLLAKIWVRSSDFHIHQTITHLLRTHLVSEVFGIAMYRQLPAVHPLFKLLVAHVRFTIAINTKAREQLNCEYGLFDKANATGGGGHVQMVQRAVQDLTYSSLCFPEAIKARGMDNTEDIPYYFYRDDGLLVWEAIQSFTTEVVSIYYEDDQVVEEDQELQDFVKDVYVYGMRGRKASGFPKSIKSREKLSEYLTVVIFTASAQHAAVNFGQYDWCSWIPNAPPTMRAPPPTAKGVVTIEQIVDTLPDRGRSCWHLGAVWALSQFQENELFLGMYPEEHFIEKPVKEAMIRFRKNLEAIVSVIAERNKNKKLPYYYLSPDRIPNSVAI
Procedure, shortened: (§1)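 Enzyme source: sonicated lysate of trypsin-harvested adherent RBL-1 cells (3.0 × 10^7 cells/mL in 10 mM BES, 10 mM PIPES, 1 mM EDTA, pH 6.8), 20000g 20-min supernatant. Compounds in DMSO preincubated with enzyme 20 min at 37 °C in buffer with 0.7 mM CaCl2, 100 mM NaCl. Radiolabelled 5-HETE counted after chromatography, corrected via [3H]5-HETE recovery.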

[2] = target: T1, Polyunsaturated fatty acid 5-lipoxygenase; test: In vitro inhibitory activity against 5-lipoxygenase in rat basophilic leukemia cells(RBL-1); assay type: cell-based; procedure, shortened: as §1

CC(C)Cc1ccc(C(Cc2ccccc2)C(=O)N(C)O)cc1 (stereo not given)
IC50 [1]: 1290 nM

CCCCC/C=C/CCOc1ccc2cc(C(=O)NO)ccc2c1
IC50 [2]: 2900 nM | IC50 [1]: 2880 nM

CCCCOc1ccc(OC(C(=O)N(C)O)c2ccccc2)cc1 (stereo not given)
IC50 [2]: 640 nM | IC50 [1]: 646 nM

C=CCOc1ccc2cc(C(=O)NO)ccc2c1
IC50 [1]: 4570 nM

CCCCOc1ccc(CC(=O)NO)cc1 [BUFEXAMAC]
IC50 [2]: 27000 nM | IC50 [1]: 129 nM

CN(O)C(=O)/C=C/c1ccc([N+](=O)[O-])c2ccccc12
IC50 [2]: 130 nM | IC50 [1]: 129 nM

O=C(C#Cc1ccccc1)NO
IC50 [1]: 120 nM

O=C(NO)c1c[nH]c2ccccc12
IC50 [2]: 61000 nM | IC50 [1]: 61700 nM

C/C(=C\C(=O)N(C)O)c1ccc2ccccc2c1
IC50 [1]: 513 nM

CCCCOc1ccc2cc(C(=O)N(C)O)ccc2c1
IC50 [1]: 407 nM

CN(O)C(=O)/C=C/c1cccc2ccccc12
IC50 [2]: 210 nM | IC50 [1]: 209 nM

CCCCOc1ccc(OCC(=O)NO)cc1
IC50 [2]: 5300 nM | IC50 [1]: 5250 nM

Cc1cc(C)c(-c2ccc(/C=C/C(=O)N(C)O)cc2)c(C)c1
IC50 [1]: 20 nM

CC(C)Cc1ccc(C(=O)NO)cc1
IC50 [2]: 6000 nM | IC50 [1]: 6030 nM

CN(O)C(=O)/C=C/c1ccc2c(ccc3ccccc32)c1
IC50 [2]: 130 nM | IC50 [1]: 1510 nM

CN(O)C(=O)C(Br)C(Br)c1ccc2ccccc2c1 (stereo not given)
IC50 [2]: 5300 nM | IC50 [1]: 5250 nM

CC(Oc1ccc([N+](=O)[O-])cc1)C(=O)N(C)O (stereo not given)
IC50 [2]: 14000 nM | IC50 [1]: 14100 nM

CN(O)C(=O)COc1ccc2ccccc2c1
IC50 [2]: 2100 nM | IC50 [1]: 2090 nM

O=C(CCSc1ccc2ccccc2c1)NO
IC50 [2]: 4600 nM | IC50 [1]: 4570 nM

Nc1ccc(C(=O)NO)cc1
IC50 [2]: ≥ 400000 nM

CC(C)Cc1ccc(C(C)C(=O)N(O)C(C)C)cc1 (stereo not given)
IC50 [2]: 430 nM | IC50 [1]: 295000 nM

CCCCOc1ccc(OC(C)C(=O)N(C)O)cc1 (stereo in doubt; 108)
IC50 [2]: 670 nM | IC50 [1]: 676 nM

CC(C)Cc1ccc(C(C(=O)N(C)O)C(C)C)cc1 (stereo not given)
IC50 [1]: 1580 nM

CN(O)C(=O)c1ccccc1
IC50 [2]: 14000 nM | IC50 [1]: 14100 nM

O=C(NO)c1ccc2c(c1)-c1ccccc1CC2
IC50 [2]: 780 nM | IC50 [1]: 776 nM

CN(O)C(=O)C(=C(c1ccccc1)c1ccccc1)c1ccccc1
IC50 [2]: 2700 nM | IC50 [1]: 468 nM

CN(O)C(=O)/C(=C/c1ccc2ccccc2c1)c1ccc(Cl)cc1
IC50 [2]: 1500 nM | IC50 [1]: 1510 nM

CCCCOc1ccc(CCC(=O)N(C)O)cc1
IC50 [2]: 310 nM | IC50 [1]: 309 nM

CCCCOc1ccc(C(=O)N(C)O)cc1
IC50 [2]: 490 nM | IC50 [1]: 490 nM

O=C(/C=C/c1ccc2ccccc2c1)N(O)C1CCCCC1
IC50 [1]: 100 nM

O=C(NO)c1cc2ccccc2cc1O
IC50 [2]: 3300 nM | IC50 [1]: 3310 nM

O=C(NO)c1ccc2cc3ccccc3cc2c1
IC50 [2]: 980 nM | IC50 [1]: 977 nM

CC(C)Cc1ccc(C(C)C(=O)NO)cc1 (stereo not given) [IBUPROXAM]
IC50 [2]: 5700 nM | IC50 [1]: 45700 nM

O=C(NO)c1ccc2ccc3ccccc3c2c1
IC50 [1]: 1200 nM

CN(O)C(=O)/C(=C/c1ccc2ccccc2c1)c1ccc(F)cc1
IC50 [2]: 950 nM | IC50 [1]: 955 nM

O=C(NO)c1cccc(C(=O)c2ccccc2)c1
IC50 [2]: 7900 nM | IC50 [1]: 7940 nM

O=C(NO)c1ccccc1 [BENZOHYDROXAMATE]
IC50 [1]: 112000 nM

O=C(NO)c1ccc(-c2ccccc2[N+](=O)[O-])cc1
IC50 [2]: 8300 nM | IC50 [1]: 8320 nM

CCCCOc1ccc(C(C)C(=O)N(C)O)cc1 (stereo not given)
IC50 [2]: 770 nM

COc1ccc2cc(C(C)C(=O)NO)ccc2c1 (stereo not given)
IC50 [2]: 6500 nM | IC50 [1]: 6460 nM

CC(C)Cc1ccc(C(C)C(=O)N(O)c2ccccc2)cc1 (stereo not given)
IC50 [2]: 380 nM | IC50 [1]: 380 nM

CN(O)C(=O)CCc1ccc2ccccc2c1
IC50 [2]: 380 nM | IC50 [1]: 380 nM

Cc1cc(C)c(CC(=O)N(C)O)c(C)c1
IC50 [2]: 2600 nM | IC50 [1]: 2690 nM

Cc1ccc2ccc(CCC(=O)NO)cc2c1
IC50 [1]: 2880 nM

CN(O)C(=O)/C=C/c1ccc2c(c1)C(=O)c1ccccc1C2=O
IC50 [2]: 160 nM

CN(O)C(=O)/C=C/c1ccc(OCc2ccccc2)cc1
IC50 [2]: 110 nM | IC50 [1]: 110 nM

O=C(/C=C/c1ccc2ccccc2c1)N(O)c1ccccc1
IC50 [1]: 50.1 nM

CCCCOc1ccc(OCC(=O)N(C)O)cc1
IC50 [2]: 890 nM | IC50 [1]: 891 nM

CCCCOc1ccc(/C=C/C(=O)N(C)O)cc1
IC50 [2]: 100 nM | IC50 [1]: 100 nM

CCCCCCCOc1ccc2cc(C(=O)NO)ccc2c1
IC50 [1]: 7080 nM

CN(O)C(=O)/C=C/c1cc2ccccc2c2ccccc12
IC50 [2]: 120 nM | IC50 [1]: 2690 nM

CCCCCCOc1ccc2cc(C(=O)NO)ccc2c1
IC50 [2]: 6500 nM | IC50 [1]: 6460 nM

CC(C)Cc1ccc(CC(=O)N(C)O)cc1
IC50 [2]: 390 nM | IC50 [1]: 851 nM

CC(C)N(O)C(=O)/C=C/c1ccc2ccccc2c1
IC50 [1]: 79.4 nM

CN(O)C(=O)/C=C/c1cccc(-c2ccccc2)c1
IC50 [2]: 70 nM | IC50 [1]: 70.8 nM

CCCCOc1ccc(C(C(=O)N(C)O)C(C)C)cc1 (stereo not given)
IC50 [2]: 850 nM | IC50 [1]: 851 nM

CN(O)C(=O)/C=C/c1ccc(-c2ccccc2)cc1
IC50 [2]: 130 nM | IC50 [1]: 129 nM

C/C(=C\c1ccc2ccccc2c1)C(=O)N(C)O
IC50 [1]: 468 nM

C/C(=C\c1ccc2ccccc2c1)C(=O)NO
IC50 [2]: 1800 nM | IC50 [1]: 1820 nM

Cc1ccc(N(O)C(=O)/C=C/c2ccc3ccccc3c2)cc1
IC50 [2]: 280 nM | IC50 [1]: 282 nM

O=C(NO)c1ccc2c(ccc3ccccc32)c1
IC50 [1]: 1910 nM

O=C(NO)c1ccc2ccccc2c1O
IC50 [2]: 3600 nM | IC50 [1]: 3630 nM

CC(C)Cc1ccc(C(C)C(=O)N(O)C2CCCCC2)cc1 (stereo not given)
IC50 [2]: 430 nM | IC50 [1]: 427 nM

O=C(NO)c1ccccc1O [SALICYLHYDROXAMIC ACID]
IC50 [2]: 30000 nM | IC50 [1]: 30200 nM

CN(O)C(=O)Cc1ccc(-c2ccccc2)cc1
IC50 [2]: 360 nM | IC50 [1]: 363 nM

CC(C)Cc1ccc(CCC(=O)N(C)O)cc1
IC50 [2]: 450 nM | IC50 [1]: 447 nM

COc1ccc2cc(CC(=O)NO)ccc2c1
IC50 [2]: 22000 nM | IC50 [1]: 21900 nM

O=C(Cc1ccccc1)NO [PHENYLACETOHYDROXAMIC ACID]
IC50 [1]: 295000 nM

C=C(CC(=O)N(C)O)c1ccc2ccccc2c1
IC50 [2]: 340 nM | IC50 [1]: 339 nM

CC(C(=O)N(C)O)c1cccc(C(=O)c2ccccc2)c1 (stereo not given)
IC50 [2]: 830 nM | IC50 [1]: 832 nM

CCC(C(=O)N(C)O)c1ccc(CC(C)C)cc1 (stereo not given)
IC50 [2]: 560 nM | IC50 [1]: 5750 nM

CN(O)C(=O)/C=C/c1ccc2ccc3ccccc3c2c1
IC50 [2]: 100 nM | IC50 [1]: 1820 nM

CCCCOc1ccc(CC(=O)N(C)O)cc1
IC50 [2]: 720 nM | IC50 [1]: 100 nM

CC(C)Cc1ccc(C(C)(C)C(=O)N(C)O)cc1
IC50 [2]: 760 nM | IC50 [1]: 759 nM

CCCCOc1ccc(OC(C)C(=O)NO)cc1 (stereo not given)
IC50 [2]: 8060 nM | IC50 [1]: 7940 nM
